# In ChEMBL document CHEMBL5620393, “New aryl and acylsulfonamides as state-dependent inhibitors of Nav1.3 voltage-gated sodium channel” (Eur J Med Chem, 2023):
# Active and inactive are the calls of the source. No cut-off for these calls is given here.
# Columns and labels:
# HepG2 = test: Cytotoxicity against human HepG2 cells
# [1] = molecular target: Sodium channel protein type 2 subunit alpha (Rattus norvegicus) (UniProt P04775); test: Inhibition of rat Nav1.2 expressed in Xenopus laevis oocytes at closed state at 1 uM by two electrode voltage-clamp assay; format: cell-based; details: Oocyte
# Outline: (§1)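 TEVC on Nav channels expressed in Xenopus laevis oocytes. Each oocyte was injected with 50 nL cRNA at 1 ng/nL and recorded 1–4 days later at 18–22 °C. Bath (mM): NaCl 96, KCl 2, CaCl2 1.8, MgCl2 2, HEPES 5, pH 7.4. Electrodes held 3 M KCl at 0.8–1.5 MΩ. Compound tested at 1 μM. Mean ± SD, n ≥ 5.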
# [2] = molecular target: T1, Sodium channel protein type 5 subunit alpha (Homo sapiens, UniProt Q14524); test: Inhibition of human Nav1.5 expressed in Xenopus laevis oocytes at closed state at 1 uM by two electrode voltage-clamp assay; format: cell-based; details: oocyte; outline: as §1
# [3] = molecular target: T1, Sodium channel protein type 5 subunit alpha; test: Inhibition of human Nav1.5 expressed in CHO cells under inactivated state by automated patch clamp electrophysiology analysis; format: cell-based
# [4] = molecular target: T1, Sodium channel protein type 5 subunit alpha; test: Inhibition of human Nav1.5 expressed in CHO cells under tonic pulse 1 by automated patch clamp electrophysiology analysis; format: cell-based
# [5] = molecular target: Sodium channel protein type 3 subunit alpha (Rattus norvegicus) (UniProt P08104); test: Inhibition of rat Nav1.3 expressed in Xenopus laevis oocytes at 1 uM under resting state by two electrode voltage-clamp assay relative to control; format: cell-based; details: Oocyte; outline: as §1
# [6] = molecular target: T2, Sodium channel protein type 9 subunit alpha (Homo sapiens, UniProt Q15858); test: Inhibition of human Nav1.7 expressed in Xenopus laevis oocytes at closed state at 1 uM by two electrode voltage-clamp assay; format: cell-based; details: Oocyte; outline: as §1
# [7] = molecular target: T3, Sodium channel protein type 3 subunit alpha (Homo sapiens, UniProt Q9NY46); test: Inhibition of human Nav1.3 expressed in CHO cells under resting state by automated patch clamp electrophysiology analysis; format: cell-based
# [8] = molecular target: Sodium channel protein type 3 subunit alpha (Rattus norvegicus) (UniProt P08104); test: Inhibition of rat Nav1.3 expressed in Xenopus laevis oocytes at 1 uM under inactivated state by two electrode voltage-clamp assay relative to control; format: cell-based; details: Oocyte; outline: as §1
# [9] = molecular target: Sodium channel protein type 4 subunit alpha (Rattus norvegicus) (UniProt P15390); test: Inhibition of rat Nav1.4 expressed in Xenopus laevis oocytes at closed state at 1 uM by two electrode voltage-clamp assay; format: cell-based; details: Oocyte; outline: as §1
# [10] = molecular target: T1, Sodium channel protein type 5 subunit alpha; test: Inhibition of human Nav1.5 expressed in CHO cells by automated patch clamp electrophysiology analysis
# [11] = molecular target: Sodium channel protein type 8 subunit alpha (Mus musculus) (UniProt Q9WTU3); test: Inhibition of mouse Nav1.6 expressed in Xenopus laevis oocytes at closed state at 1 uM by two electrode voltage-clamp assay; format: cell-based; details: Oocyte; outline: as §1
# Sequence of Sodium channel protein type 8 subunit alpha (Mus musculus) (Q9WTU3 whole entry): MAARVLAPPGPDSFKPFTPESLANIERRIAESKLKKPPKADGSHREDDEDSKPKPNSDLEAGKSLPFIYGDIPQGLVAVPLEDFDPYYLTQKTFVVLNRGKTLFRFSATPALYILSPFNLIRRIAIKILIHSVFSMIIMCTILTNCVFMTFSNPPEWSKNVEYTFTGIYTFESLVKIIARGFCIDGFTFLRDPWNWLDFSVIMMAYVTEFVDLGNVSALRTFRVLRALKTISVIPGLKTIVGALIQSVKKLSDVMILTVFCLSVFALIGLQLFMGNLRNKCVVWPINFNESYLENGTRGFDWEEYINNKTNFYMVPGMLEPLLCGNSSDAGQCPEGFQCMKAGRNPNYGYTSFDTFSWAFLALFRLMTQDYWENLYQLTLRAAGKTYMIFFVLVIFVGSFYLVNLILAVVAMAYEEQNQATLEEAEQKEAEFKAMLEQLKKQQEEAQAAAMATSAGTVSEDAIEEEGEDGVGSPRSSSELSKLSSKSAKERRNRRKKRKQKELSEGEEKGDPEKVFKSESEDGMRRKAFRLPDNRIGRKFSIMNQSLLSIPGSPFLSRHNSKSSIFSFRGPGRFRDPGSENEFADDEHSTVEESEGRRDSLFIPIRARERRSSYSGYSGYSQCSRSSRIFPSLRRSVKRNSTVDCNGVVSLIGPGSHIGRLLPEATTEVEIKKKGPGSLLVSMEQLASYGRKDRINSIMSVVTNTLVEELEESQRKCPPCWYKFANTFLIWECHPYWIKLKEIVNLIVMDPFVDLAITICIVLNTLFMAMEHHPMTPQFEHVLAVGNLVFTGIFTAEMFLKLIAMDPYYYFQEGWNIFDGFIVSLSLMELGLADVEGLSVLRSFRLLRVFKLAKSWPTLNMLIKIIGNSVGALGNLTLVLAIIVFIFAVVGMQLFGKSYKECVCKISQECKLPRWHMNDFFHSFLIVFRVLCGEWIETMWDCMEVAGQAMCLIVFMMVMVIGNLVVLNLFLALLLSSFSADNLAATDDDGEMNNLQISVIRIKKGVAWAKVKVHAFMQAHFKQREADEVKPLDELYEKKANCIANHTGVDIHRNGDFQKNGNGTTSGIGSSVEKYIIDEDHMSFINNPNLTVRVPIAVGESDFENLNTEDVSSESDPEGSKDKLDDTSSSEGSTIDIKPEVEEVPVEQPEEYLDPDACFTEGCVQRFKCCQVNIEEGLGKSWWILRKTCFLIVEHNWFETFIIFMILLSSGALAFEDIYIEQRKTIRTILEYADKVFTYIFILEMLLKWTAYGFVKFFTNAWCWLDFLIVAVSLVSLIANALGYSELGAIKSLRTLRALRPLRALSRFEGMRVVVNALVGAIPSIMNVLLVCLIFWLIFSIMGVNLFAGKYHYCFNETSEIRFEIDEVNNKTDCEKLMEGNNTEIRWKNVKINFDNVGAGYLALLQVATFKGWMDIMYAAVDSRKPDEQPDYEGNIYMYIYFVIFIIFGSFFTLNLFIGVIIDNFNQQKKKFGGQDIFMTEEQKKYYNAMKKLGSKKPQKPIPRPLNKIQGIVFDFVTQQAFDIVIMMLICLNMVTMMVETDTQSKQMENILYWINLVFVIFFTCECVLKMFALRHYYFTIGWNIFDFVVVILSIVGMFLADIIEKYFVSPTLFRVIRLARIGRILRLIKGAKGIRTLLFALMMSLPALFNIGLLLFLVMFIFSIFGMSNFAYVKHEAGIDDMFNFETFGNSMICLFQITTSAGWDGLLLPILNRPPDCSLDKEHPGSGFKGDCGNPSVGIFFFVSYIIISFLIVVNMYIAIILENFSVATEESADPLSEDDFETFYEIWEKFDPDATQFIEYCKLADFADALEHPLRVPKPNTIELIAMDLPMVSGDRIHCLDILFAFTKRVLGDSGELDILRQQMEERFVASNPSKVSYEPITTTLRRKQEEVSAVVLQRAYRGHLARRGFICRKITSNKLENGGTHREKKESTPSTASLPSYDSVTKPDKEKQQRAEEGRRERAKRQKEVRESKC
# [12] = molecular target: Sodium channel protein type 1 subunit alpha (Homo sapiens) (UniProt P35498); test: Inhibition of human Nav1.1 expressed in Xenopus laevis oocytes at closed state at 1 uM by two electrode voltage-clamp assay; format: cell-based; details: Oocyte; outline: as §1
# [13] = molecular target: T2, Sodium channel protein type 9 subunit alpha; test: Inhibition of human Nav1.7 expressed in CHO cells under inactivated state by automated patch clamp electrophysiology analysis; format: cell-based
# [14] = molecular target: T2, Sodium channel protein type 9 subunit alpha; test: Inhibition of human Nav1.7 expressed in CHO cells under resting state by automated patch clamp electrophysiology analysis; format: cell-based
# [15] = molecular target: Sodium channel protein type 10 subunit alpha (Homo sapiens) (UniProt Q9Y5Y9); test: Inhibition of human Nav1.8 expressed in Xenopus laevis oocytes at closed state at 1 uM by two electrode voltage-clamp assay; format: cell-based; details: Oocyte; outline: as §1
# Sequence of Sodium channel protein type 10 subunit alpha (Homo sapiens) (Q9Y5Y9 whole entry, looked up): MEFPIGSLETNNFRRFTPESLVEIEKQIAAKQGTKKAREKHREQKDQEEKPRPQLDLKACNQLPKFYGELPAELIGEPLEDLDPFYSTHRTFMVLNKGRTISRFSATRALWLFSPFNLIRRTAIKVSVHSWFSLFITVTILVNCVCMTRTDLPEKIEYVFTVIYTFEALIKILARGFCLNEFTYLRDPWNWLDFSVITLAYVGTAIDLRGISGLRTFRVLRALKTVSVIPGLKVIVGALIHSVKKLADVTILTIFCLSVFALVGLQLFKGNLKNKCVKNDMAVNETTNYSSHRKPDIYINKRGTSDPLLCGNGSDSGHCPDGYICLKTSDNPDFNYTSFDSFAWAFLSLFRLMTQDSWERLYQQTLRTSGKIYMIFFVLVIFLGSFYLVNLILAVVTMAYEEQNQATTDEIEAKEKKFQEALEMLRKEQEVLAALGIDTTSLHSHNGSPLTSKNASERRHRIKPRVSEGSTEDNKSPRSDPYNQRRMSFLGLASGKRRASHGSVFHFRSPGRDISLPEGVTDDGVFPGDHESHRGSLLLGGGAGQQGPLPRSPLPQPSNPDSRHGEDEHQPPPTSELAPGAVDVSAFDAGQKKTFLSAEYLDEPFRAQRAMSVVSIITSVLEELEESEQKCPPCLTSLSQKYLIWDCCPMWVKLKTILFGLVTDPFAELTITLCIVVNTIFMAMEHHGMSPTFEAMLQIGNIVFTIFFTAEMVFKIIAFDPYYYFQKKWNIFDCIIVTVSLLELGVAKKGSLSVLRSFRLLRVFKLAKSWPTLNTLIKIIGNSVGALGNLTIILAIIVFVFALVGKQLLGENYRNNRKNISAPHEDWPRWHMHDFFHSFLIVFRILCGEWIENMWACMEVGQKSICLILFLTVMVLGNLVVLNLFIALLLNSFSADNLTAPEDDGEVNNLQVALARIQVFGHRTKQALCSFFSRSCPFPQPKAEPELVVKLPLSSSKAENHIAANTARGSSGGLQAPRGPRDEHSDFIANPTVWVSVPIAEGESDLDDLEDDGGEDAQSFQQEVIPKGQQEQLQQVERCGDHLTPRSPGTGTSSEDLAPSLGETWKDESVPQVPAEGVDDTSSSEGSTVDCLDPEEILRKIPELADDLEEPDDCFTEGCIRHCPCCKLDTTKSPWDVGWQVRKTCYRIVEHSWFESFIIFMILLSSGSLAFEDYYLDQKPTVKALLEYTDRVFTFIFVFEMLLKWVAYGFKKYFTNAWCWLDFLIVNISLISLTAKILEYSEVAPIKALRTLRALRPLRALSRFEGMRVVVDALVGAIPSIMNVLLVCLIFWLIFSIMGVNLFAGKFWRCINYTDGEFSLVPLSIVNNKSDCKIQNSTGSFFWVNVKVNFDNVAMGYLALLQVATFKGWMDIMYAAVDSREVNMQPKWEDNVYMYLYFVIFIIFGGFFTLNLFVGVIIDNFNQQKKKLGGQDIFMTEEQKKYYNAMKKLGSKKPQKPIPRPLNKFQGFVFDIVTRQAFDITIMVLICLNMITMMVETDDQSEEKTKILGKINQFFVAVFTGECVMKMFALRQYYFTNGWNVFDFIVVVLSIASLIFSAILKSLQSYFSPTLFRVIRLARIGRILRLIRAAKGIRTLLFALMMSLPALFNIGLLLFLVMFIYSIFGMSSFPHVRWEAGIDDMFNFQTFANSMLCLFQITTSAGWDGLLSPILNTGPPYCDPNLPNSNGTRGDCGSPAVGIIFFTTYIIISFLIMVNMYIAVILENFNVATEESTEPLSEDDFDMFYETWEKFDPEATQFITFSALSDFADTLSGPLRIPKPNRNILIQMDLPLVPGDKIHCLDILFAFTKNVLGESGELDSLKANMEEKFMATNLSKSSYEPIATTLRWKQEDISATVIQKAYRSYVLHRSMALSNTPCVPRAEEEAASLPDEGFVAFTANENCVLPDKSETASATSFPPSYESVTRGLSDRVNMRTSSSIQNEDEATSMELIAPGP
# [16] = molecular target: T3, Sodium channel protein type 3 subunit alpha; test: Inhibition of human Nav1.3 expressed in CHO cells under inactivated state by automated patch clamp electrophysiology analysis; format: cell-based
# [17] = molecular target: T1, Sodium channel protein type 5 subunit alpha; test: Inhibition of human Nav1.5 expressed in CHO cells under resting state by automated patch clamp electrophysiology analysis; format: cell-based
Compound,IC50 (HepG2) [µM],inhibition [1],inhibition (INH) [2],IC50 [3] [µM],IC50 [4] [µM],inhibition [5] [%],inhibition [6],IC50 [7] [µM],inhibition [8] [%],inhibition [9],IC50 [10] [µM],inhibition [11],inhibition [12],IC50 [13] [µM],IC50 [14] [µM],inhibition [15],IC50 [16] [µM],IC50 [17] [µM]
COc1cc([C@@H]2c3cc4c(cc3[C@@H](O[C@@H]3O[C@@H]5CO[C@@H](C)O[C@H]5[C@H](O)[C@H]3O)[C@H]3COC(=O)[C@H]23)OCO4)cc(OC)c1O [ETOPOSIDE],30.2,–,–,–,–,–,–,–,–,–,–,–,–,–,–,–,–,–
O=C(Nc1ccc(S(=O)(=O)Nc2nccs2)cc1)C1CC1c1ccc(F)c(F)c1 (racemic),–,inactive,Not Active,3,> 30,< 9,inactive,6.9,63,inactive,> 30,inactive,inactive,7.1,> 30,inactive,0.02,> 30
O=C(Nc1ccc(S(=O)(=O)Nc2nccs2)cc1)C1Cc2cc(Cl)ccc2O1 (configuration not stated),–,inactive,Not Active,–,> 30,–,inactive,> 30,21,inactive,> 30,inactive,inactive,–,–,inactive,0.24,–
CC(Oc1ccc(Cl)cc1)C(=O)Nc1ccc(S(=O)(=O)Nc2nccs2)cc1 (configuration not stated),–,inactive,Not Active,–,> 30,–,inactive,> 30,21,inactive,> 30,inactive,inactive,–,–,inactive,0.32,–
